Measured values: ChEMBL document CHEMBL4428101, “The Oncolytic Efficacy and in Vivo Pharmacokinetics of [2-(4-Chlorophenyl)quinolin-4-yl](piperidine-2-yl)methanol (Vacquinol-1) Are Governed by Distinct Stereochemical Features” (J Med Chem, 2016)
Values belong to the compound of their own block, whether it stands above or below them. The source made the active and inactive calls. The calls are words filed in the database; no cut-off is given here.

Legend:
[1] = Cytotoxicity against patient-derived U3013MG cells assessed as reduction in cell viability after 48 hrs by Celltiter-Glo reagent based assay; assay type: functional; settings: Homo sapiens
U3013MG [2] = experiment: Cytotoxicity against patient-derived U3013MG cells assessed as induction of catastrophic vacuolization at 5 uM after 4 to 8 hrs by light microscopy; assay type: functional, cell-based; settings: Homo sapiens
Summary of the method: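 U3013 glioblastoma cells in 384-well plates were examined by light microscopy at 4 h intervals for large lucent intracellular vacuoles, with bright-field imaging at 37 °C, 5% CO2.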

[3] = Cmax in NMRI mouse brain at 2 mg/kg, iv administered as single dose measured after 144 hrs by UPLC-MS/MS analysis; assay type: ADME, organism-based; parameters: dose 2 mg/kg, route intravenous
Summary of the method: (§1)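 Single dose to male NMRI mice, i.v. tail vein under light isoflurane or p.o. gavage without anesthesia. Blood by orbital plexus into EDTA, plasma by centrifugation at +4 °C; brains homogenized in 4 mL PBS (pH 7.4) per g. Sampled 15 min to 144 h, n = 3 per time point. UPLC-MS/MS with internal standard; noncompartmental analysis of composite mean profiles using nominal times and doses.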

[4] = Cmax in NMRI mouse brain at 20 mg/kg, po administered as single dose through gavage measured after 144 hrs by UPLC-MS/MS analysis; assay type: ADME, organism-based; parameters: dose 20 mg/kg, route oral; summary of the method: as §1
[5] = AUClast in NMRI mouse brain at 2 mg/kg, iv administered as single dose measured after 144 hrs by UPLC-MS/MS analysis; assay type: ADME, organism-based; parameters: dose 2 mg/kg, time < 144 hr, route intravenous; summary of the method: as §1
[6] = AUClast in NMRI mouse brain at 20 mg/kg, po administered as single dose through gavage measured after 144 hrs by UPLC-MS/MS analysis; assay type: ADME, organism-based; parameters: dose 20 mg/kg, time < 144 hr, route oral; summary of the method: as §1
[7] = Tlast in NMRI mouse brain at 2 mg/kg, iv administered as single dose by UPLC-MS/MS analysis; assay type: ADME, organism-based; settings: in vivo; summary of the method: as §1
[8] = Tlast in NMRI mouse brain at 20 mg/kg, po administered as single dose through gavage by UPLC-MS/MS analysis; assay type: ADME, organism-based; settings: in vivo; summary of the method: as §1
[9] = Half life in NMRI mouse brain at 2 mg/kg, iv administered as single dose by UPLC-MS/MS analysis; assay type: ADME, organism-based; summary of the method: as §1
[10] = Half life in NMRI mouse brain at 20 mg/kg, po administered as single dose through gavage by UPLC-MS/MS analysis; assay type: ADME, organism-based; summary of the method: as §1
[11] = Oral bioavailability in NMRI mouse brain at 20 mg/kg administered as single dose through gavage measured after 144 hrs by UPLC-MS/MS analysis; assay type: ADME, organism-based; summary of the method: as §1
[12] = AUClast in NMRI mouse plasma at 2 mg/kg, iv administered as single dose measured up to 144 hrs post dose by UPLC-MS/MS analysis; assay type: ADME, organism-based; parameters: time < 144 hr, dose 2 mg/kg, route intravenous; summary of the method: as §1
[13] = AUClast in NMRI mouse plasma at 20 mg/kg, po administered as single dose through gavage measured up to 144 hrs post dose by UPLC-MS/MS analysis; assay type: ADME, organism-based; parameters: dose 20 mg/kg, time < 144 hr, route oral; summary of the method: as §1
[14] = Tlast in NMRI mouse plasma at 2 mg/kg, iv administered as single dose by UPLC-MS/MS analysis; assay type: ADME, organism-based; settings: in vivo; summary of the method: as §1
[15] = Tlast in NMRI mouse plasma at 20 mg/kg, po administered as single dose through gavage by UPLC-MS/MS analysis; assay type: ADME, organism-based; settings: in vivo; summary of the method: as §1
[16] = Half life in NMRI mouse plasma at 20 mg/kg, po administered as single dose through gavage by UPLC-MS/MS analysis; assay type: ADME, organism-based; summary of the method: as §1
[17] = Toxicity in NMRI mouse assessed as drug tolerance at 2 mg/kg, iv administered as single dose up to 144 hrs; assay type: organism-based; settings: in vivo
[18] = Toxicity in NMRI mouse assessed as drug tolerance at 20 mg/kg, po administered as single dose through gavage up to 144 hrs; assay type: organism-based; settings: in vivo
[19] = CNS toxicity in NMRI mouse at 2 mg/kg, iv administered as single dose up to 144 hrs; assay type: organism-based; settings: in vivo
[20] = CNS toxicity in NMRI mouse at 20 mg/kg, po administered as single dose through gavage up to 144 hrs; assay type: organism-based; settings: in vivo
[21] = Systemic toxicity in NMRI mouse at 2 mg/kg, iv administered as single dose up to 144 hrs; assay type: organism-based; settings: in vivo
[22] = Systemic toxicity in NMRI mouse at 20 mg/kg, po administered as single dose through gavage up to 144 hrs; assay type: organism-based; settings: in vivo
[23] = Fraction unbound in NMRI mouse plasma at 5 uM by LC-MS based equilibrium dialysis method; assay type: ADME, cell-free
Summary of the method: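 Equilibrium dialysis across a semipermeable membrane, 100% mouse plasma against pH 7.4 buffer, 5 μM compound at 0.5% final DMSO, 37 °C. Both sides sampled after equilibration. Duplicate incubations, reported as averages.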

[24] = Ratio of drug level in NMRI mouse brain to plasma at 2 mg/kg, iv or 20 mg/kg, po administered as single dose through gavage measured up to 144 hrs post dose by UPLC-MS/MS analysis; assay type: ADME, organism-based; settings: brain and plasma, read-out: BPR; summary of the method: as §1
[25] = Toxicity in 2 days post fertilized zebra fish embryo assessed as effect on larval development up to 50 uM; parameters: species or system Danio rerio; settings: zebrafish, 48 h
Summary of the method: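 Zebrafish embryos were exposed to rising concentrations up to 50 μM or to vehicle, and larval development was scored visually at 2 days post-fertilization.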

U3013MG [26] = experiment: Antitumor activity against GFP-labeled human U3013MG cells orthotopically xenografted in 2 days post fertilized zebra fish embryo assessed as reduction in tumor cells at 30 uM measured 6 days post transplantation by fluorescence assay; assay type: functional, cell-based
Summary of the method: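 U3013 cells labeled with Cell Tracker Green; about 3000 cells injected into the brain ventricle of 2 dpf Mitfa-morpholino larvae. Three embryos per well in 200 μL egg water holding compound or 0.1% DMSO, renewed every 6 h. Imaged 6 days post-transplantation; tumor burden from GFP fluorescence intensity and counts of larvae with grafted cells.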

[27] = Toxicity in 2 days post fertilized zebra fish embryo orthotopically xenografted with GFP-labeled human U3013MG cells assessed as larval development defect at 30 uM; parameters: species or system Danio rerio; settings: zebrafish, 48 h
[28] = Half life in NMRI mouse plasma at 2 mg/kg, iv administered as single dose by UPLC-MS/MS analysis; assay type: ADME, organism-based; summary of the method: as §1
[29] = Cytotoxicity against patient-derived U3013MG cells assessed as reduction in cell viability by Celltiter-Glo reagent based assay; assay type: functional; settings: Homo sapiens

Compound: O[C@H](c1cc(-c2ccc(C(F)(F)F)cc2)nc2ccccc12)[C@@H]1CCCCN1 (relative stereo)
IC50 [1]: 13.5 µM

Compound: O[C@H](c1cc(-c2ccc(Cl)cc2)nc2ccccc12)[C@H]1CCCCN1 (single isomer, unassigned)
IC50 [1]: 10.5 µM | Activity (U3013MG [2]): inactive

Cmax [3]: 1.97 µg/mL | Cmax [4]: 4.84 µg/mL | AUC(0-t) at 144 h [5]: 53.1 µg·h/mL | AUC(0-t) at 144 h [6]: 400 µg·h/mL | Tlast [7]: 144 h | Tlast [8]: 144 h | half-life [9]: 72 h | half-life [10]: 65 h | bioavailability [11]: 75.2% | AUC(0-t) at 144 h [12]: 62 µg·h/mL | AUC(0-t) at 144 h [13]: 246 µg·h/mL | Tlast [14]: 144 h | Tlast [15]: 144 h | half-life [16]: 81 h | fraction unbound at 5 µM [23]: 0.0137 | Kp at 144 h [24]: 2
Compound: O[C@H](c1cc(-c2ccc(Cl)cc2)nc2ccccc12)[C@@H]1CCCCN1
IC50 [1]: 3.79 µM | Activity (U3013MG [2]): Active | Activity [17]: Non-Toxic | Activity [18]: Non-Toxic | Activity [19]: Non-Toxic | Activity [20]: Non-Toxic | Activity [21]: Non-Toxic | Activity [22]: Non-Toxic | Activity [25]: Non-Toxic | Activity (U3013MG [26]): Active | Activity [27]: Non-Toxic

Compound: O[C@@H](c1cc(-c2ccc(Cl)cc2)nc2ccccc12)[C@@H]1CCCCN1 (single isomer, unassigned)
IC50 [1]: 9.91 µM | Activity (U3013MG [2]): inactive

Compound: OC(c1cc(-c2ccncc2)nc2ccccc12)C1CCCCN1 (stereo not given)
IC50 [1]: > 50 µM

Compound: Cc1ccc(-c2cc(C(O)C3CCCCN3)c3ccccc3n2)o1 (stereo not given)
IC50 [1]: > 50 µM

Compound: CCCN(CCC)C(=O)c1ccc(-c2cc([C@@H](O)[C@@H]3CCCCN3)c3ccccc3n2)cc1 (relative stereo)
IC50 [1]: 35.4 µM

Compound: Cc1noc(C)c1-c1cc(C(O)C2CCCCN2)c2ccccc2n1 (stereo not given)
IC50 [1]: > 50 µM

Compound: OC(c1cc(-c2ccc[nH]2)nc2ccccc12)C1CCCCN1 (stereo not given)
IC50 [1]: > 50 µM

Compound: OC(c1cc(-c2ccsc2)nc2ccccc12)C1CCCCN1 (stereo not given)
IC50 [1]: 26.5 µM

Compound: OC(c1cc(-c2cncnc2)nc2ccccc12)C1CCCCN1 (stereo not given)
IC50 [1]: > 50 µM

Compound: Cc1ccc(-c2cc([C@@H](O)[C@@H]3CCCCN3)c3ccccc3n2)cc1C#N (relative stereo)
IC50 [1]: 32.1 µM

Cmax [3]: 0.777 µg/mL | Cmax [4]: 1.49 µg/mL | AUC(0-t) at 144 h [5]: 12.2 µg·h/mL | AUC(0-t) at 144 h [6]: 157 µg·h/mL | Tlast [7]: 144 h | Tlast [8]: 144 h | half-life [9]: 67 h | half-life [10]: 96 h | bioavailability [11]: 89% | AUC(0-t) at 144 h [12]: 14.1 µg·h/mL | AUC(0-t) at 144 h [13]: 183 µg·h/mL | Tlast [14]: 144 h | Tlast [15]: 144 h | half-life [28]: 48 h | half-life [16]: 69 h | fraction unbound at 5 µM [23]: 0.0059
Compound: O[C@@H](c1cc(-c2ccc(Cl)cc2)nc2ccccc12)[C@H]1CCCCN1
IC50 [1]: 3.46 µM | Activity [17]: Non-Toxic | Activity [18]: Non-Toxic | Activity [19]: Non-Toxic | Activity [20]: Non-Toxic | Activity [21]: Non-Toxic | Activity [22]: Non-Toxic

Compound: O[C@H](c1cc(-c2ccc(C(F)(F)F)nc2)nc2ccccc12)[C@@H]1CCCCN1 (relative stereo)
IC50 [1]: 38 µM

Compound: OC(c1cc(-c2ccc(Cl)cc2)nc2ccccc12)C1CCCCN1 (stereo not given)
IC50 [29]: 3.14 µM
